Sampled rows, rich in hits. Any-hit rate of the full collection: about 1.9%.
M4 PAM = positive allosteric modulators of human muscarinic M4 receptor; P08173; CHO-K1 hM4/Gqi5, Fluo-8 calcium fluorescence, ACh EC20; 0% = ACh EC20, 100% = maximal ACh; activation, % at 3 µM; actives 0.4% (n = 360,000);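 active = activation above its plate's cutoff, the mean activation of sample wells plus 3 SD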
Target sequence (P08173 whole entry, looked up): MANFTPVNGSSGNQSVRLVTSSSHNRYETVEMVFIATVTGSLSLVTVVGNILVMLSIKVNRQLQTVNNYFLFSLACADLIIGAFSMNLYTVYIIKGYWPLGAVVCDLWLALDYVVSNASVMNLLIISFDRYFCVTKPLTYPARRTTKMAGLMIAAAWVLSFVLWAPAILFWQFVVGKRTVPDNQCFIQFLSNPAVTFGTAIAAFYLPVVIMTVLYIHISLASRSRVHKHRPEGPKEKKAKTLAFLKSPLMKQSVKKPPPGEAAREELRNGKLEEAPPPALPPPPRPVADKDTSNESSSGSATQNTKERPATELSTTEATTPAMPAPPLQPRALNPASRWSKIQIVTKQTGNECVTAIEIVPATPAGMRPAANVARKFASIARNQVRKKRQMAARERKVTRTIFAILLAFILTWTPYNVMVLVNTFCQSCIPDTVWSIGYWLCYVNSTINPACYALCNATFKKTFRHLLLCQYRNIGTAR
CHRM4 antagonist = CHRM4 antagonism in calcium assay; P08173; inhibition, % at 3 µM; CHO-hM4 cells, ACh EC80, Fluo-8 calcium fluorescence; actives 0.73% (n = 360,000);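 active = inhibition above its plate's cutoff, the mean inhibition of sample wells plus 3 SD, cut at about 27% in these data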;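 note: 0% = acetylcholine EC80 with DMSO and 100% = DMSO without agonist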
M5 PAM = potentiates acetylcholine response at human M5 receptor; P08912; CHO-K1 hM5, Fluo-8 calcium, ACh EC20 PAM; 0% = ACh EC20, 100% = ACh EC100; activation, % at 3 µM; actives 0.3% (n = 360,000); AID 624038;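 active = activation above the run cutoff, the mean activation of all test compounds plus 3 SD, cut at about 18% in these data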
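System: CHO-K1 cell line with stable human muscarinic M5 receptor expression | Also added: EC20 acetylcholine as agonist stimulus | Compound: One concentration, 3 µM final (nominal) | Timing: Fluo-8 loading 80 min at 37 °C plus 30 min room temperature | Measured by: Fluo-8 calcium dye fluorescence, kinetic read | Read-out basis: % activation, ACh-normalized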
CHRM5 agonist = CHRM5 agonism in calcium assay; P08912; AID 624037; CHO-K1 hM5 cells, Fluo-8 calcium fluorescence; 0% DMSO wells, 100% maximal acetylcholine response; activation, % at 3 µM; actives 0.19% (n = 360,000);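 active = activation above the run's mean over test compounds plus 3 SD, cut at about 23% in these data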;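 note: signal is peak over basal fluorescence ratio across the kinetic read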
M4 ag = agonists of human muscarinic M4 receptor (CHRM4) | P08173 | activation, % at 3 µM | CHO-K1 hM4/Gqi5, Fluo-8 calcium fluorescence; vehicle 0%, full acetylcholine response 100% | actives 0.14% (n = 360,000);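 active = activation above the run mean over all test wells plus 3 SD, cut at about 32% in these data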;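 note: peak over basal fluorescence ratio per well then scaled between controls; 0% = DMSO wells and 100% = acetylcholine at EC100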
M5 antag = blocks acetylcholine activation of human M5 receptor | CHO-hM5 cells, Fluo-8 calcium fluorescence, ACh EC80 | P08912 | actives 0.59% (n = 360,000) | inhibition, % at 3 µM;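 active = inhibition above a per-plate cutoff, the mean of that plate's test compounds plus 3 SD, cut at about 27% in these data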;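 note: 0% = acetylcholine EC80 with DMSO and 100% = DMSO without agonist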
Active calls of the source: *.

How did COc1cc(-c2cc(C(=O)Nc3ccc(S(=O)(=O)NCc4ccco4)cc3)c3ccccc3n2)cc(OC)c1OC do in these assays?
M4 PAM: -25; CHRM4 antagonist: 46*; M5 PAM: -15; CHRM5 agonist: 2; M4 ag: 18; M5 antag: 21

How did COCCNc1nc(NCc2ccccc2)nc2ccsc12 do in these assays?
M4 PAM: -15; CHRM4 antagonist: 100*; M5 PAM: -22; CHRM5 agonist: 82*; M4 ag: 142*; M5 antag: 97*

Results for COc1cc2ncnc(NCc3ccccc3)c2cc1OC ?
M4 PAM: 2; CHRM4 antagonist: 0; M5 PAM: -4; CHRM5 agonist: -4; M4 ag: 2; M5 antag: 12

What do the screens show for `COC(=O)[C@@]1(Cc2ccc(F)cc2)[C@H]2c3cc(C(=O)N(C)C)n(CC4CC4)c3C[C@H]2CN1C(=O)c1ccccc1`?
M4 PAM: 4; CHRM4 antagonist: -14; M5 PAM: -3; CHRM5 agonist: 5; M4 ag: 4; M5 antag: -6

Results for Cc1ccccc1C(=O)NCC(=O)NNC(=O)c1cccc(Cl)c1 ?
M4 PAM: 6; CHRM4 antagonist: -6; M5 PAM: -2; CHRM5 agonist: 7; M4 ag: 1; M5 antag: -3

How did O=C(Nc1ccc(OC(F)(F)F)cc1)c1cccc(-n2cnnn2)c1 do in these assays?
M4 PAM: 5; CHRM4 antagonist: -3; M5 PAM: -5; CHRM5 agonist: -2; M4 ag: 11; M5 antag: 2

Results for CC1=C(C(=O)OC2CCCCCC2)C(c2ccc(C)o2)C2=C(CCCC2=O)N1 (stereo unspecified) ?
M4 PAM: 3; CHRM4 antagonist: -4; M5 PAM: 4; CHRM5 agonist: -4; M4 ag: 2; M5 antag: -6

What do the screens show for `COc1ccc(CN2CCN(C(=O)CC(C)C)CC2)cc1OC`?
M4 PAM: 5; CHRM4 antagonist: 0; M5 PAM: 1; CHRM5 agonist: -1; M4 ag: 1; M5 antag: 1

Results for Cc1ccc(S(=O)(=O)N2CCC(C(=O)N3Cc4ccccc4C3)CC2)cc1 ?
M4 PAM: 22*; CHRM4 antagonist: -10; M5 PAM: 19*; CHRM5 agonist: -5; M4 ag: 3; M5 antag: -10

What do the screens show for `NS(=O)(=O)c1c(Sc2ccccc2C(=O)O)ccc2ccccc12`?
M4 PAM: 6; CHRM4 antagonist: -13; M5 PAM: 1; CHRM5 agonist: 4; M4 ag: 2; M5 antag: 0

Results for S=C(NCc1ccco1)Nc1cc(Cl)c(Cl)cc1Cl ?
M4 PAM: -12; CHRM4 antagonist: -4; M5 PAM: -19; CHRM5 agonist: 0; M4 ag: 7; M5 antag: 33*

What do the screens show for `CCC(C)NC(=O)C1c2ccccc2C(=O)N1Cc1ccccc1OC` (stereo unspecified)?
M4 PAM: 11; CHRM4 antagonist: -8; M5 PAM: 30*; CHRM5 agonist: 3; M4 ag: 0; M5 antag: -12

Results for O=S(=O)(c1ccc(F)cc1)c1nc(-c2ccco2)oc1NCCCn1ccnc1 ?
M4 PAM: 4; CHRM4 antagonist: -11; M5 PAM: -1; CHRM5 agonist: 0; M4 ag: 1; M5 antag: -3

What do the screens show for `CC(C)c1nnc(SCC(=O)NC2CCCCC2)n1C`?
M4 PAM: 4; CHRM4 antagonist: -1; M5 PAM: -2; CHRM5 agonist: -3; M4 ag: 2; M5 antag: -5

Results for COC(=O)c1ccc(S(=O)(=O)N2CCN(CCO)CC2)n1C ?
M4 PAM: 17; CHRM4 antagonist: -3; M5 PAM: 25*; CHRM5 agonist: 5; M4 ag: 1; M5 antag: 1

What do the screens show for `C=CCNc1nc2cc(-c3ccccc3C)sc2c(=O)n1C`?
M4 PAM: 5; CHRM4 antagonist: -14; M5 PAM: -4; CHRM5 agonist: 0; M4 ag: 2; M5 antag: 7

How did Nc1ccccc1-c1nnc2n1CCCCC2 do in these assays?
M4 PAM: 0; CHRM4 antagonist: -4; M5 PAM: 0; CHRM5 agonist: -5; M4 ag: 0; M5 antag: 17

Results for CCC(C(=O)Nc1cc(Cl)ccc1OC)c1ccccc1 (stereo unspecified) ?
M4 PAM: 13; CHRM4 antagonist: -5; M5 PAM: 19*; CHRM5 agonist: -4; M4 ag: -2; M5 antag: -11

What do the screens show for `CC1=CC(=O)C=C(C)C1=NOS(=O)(=O)c1ccccc1`?
M4 PAM: -17; CHRM4 antagonist: 32*; M5 PAM: 2; CHRM5 agonist: 23*; M4 ag: 18; M5 antag: 41*

How did COC(=O)c1c(-c2ccccc2)oc2c1C(OCCO)CCC2 (stereo unspecified) do in these assays?
M4 PAM: 0; CHRM4 antagonist: 6; M5 PAM: 1; CHRM5 agonist: 0; M4 ag: 0; M5 antag: -5

Results for O=C(COC(=O)CNC(=O)c1ccc(Cl)cc1Cl)Nc1cccc(S(=O)(=O)N2CCCC2)c1 ?
M4 PAM: 3; CHRM4 antagonist: -5; M5 PAM: -8; CHRM5 agonist: 3; M4 ag: 10; M5 antag: 4

Results for CS/C(=N/S(=O)(=O)c1ccc(C)cc1)c1ccccc1 ?
M4 PAM: 24*; CHRM4 antagonist: -7; M5 PAM: 9; CHRM5 agonist: 1; M4 ag: 2; M5 antag: -3

Results for C[C@@H]1CC=C[C@H]2[C@H]1C(=O)N(Cc1ccccc1)[C@H]2c1ccc2ccccc2c1Br ?
M4 PAM: 2; CHRM4 antagonist: -8; M5 PAM: 22*; CHRM5 agonist: 1; M4 ag: 0; M5 antag: 0

Results for COc1cccc(NC(=S)N(Cc2ccc(C(=O)O)cc2)Cc2ccc(OC)c(OC)c2)c1 ?
M4 PAM: 20*; CHRM4 antagonist: 9; M5 PAM: 3; CHRM5 agonist: 3; M4 ag: 1; M5 antag: -3

Results for CC1(c2ccc(OC(F)F)cc2)NC(=O)N(CC(=O)Nc2ccc(S(N)(=O)=O)cc2)C1=O (stereo unspecified) ?
M4 PAM: -9; CHRM4 antagonist: 4; M5 PAM: -7; CHRM5 agonist: -1; M4 ag: 0; M5 antag: 1

How did CC(C)c1ccc(CN2CCC(Oc3ccc(C(=O)N4CCCC4)cc3)CC2)cc1 do in these assays?
M4 PAM: -14; CHRM4 antagonist: 31*; M5 PAM: -11; CHRM5 agonist: -7; M4 ag: 5; M5 antag: 30*
